What was measured:
Mus musculus [1] = experiment: Plasma concentration in CD1 mouse assessed per gram of wet tissue at 400 to 600 kBq, iv after 60 mins post-injection by gamma counting; assay type: ADME, organism-based; settings: in vivo, 1 h
Outline: (§1)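 Female CD-1 mice (~8-12 weeks, 20-28 g), fasted 24 h with free access to water. 400-600 kBq [18F] tracer in 200 μL saline given by tail vein to conscious mice. At 5, 30, 60 or 120 min pi (n=4-5 per time) mice anaesthetised, blood taken, then euthanised. Samples weighed, γ-counted, %ID/g wet tissue calculated.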

[2] = Biodistribution in CD1 mouse thymus assessed per gram of wet tissue at 400 to 600 kBq, iv after 60 mins post-injection by gamma counting; assay type: ADME, organism-based; settings: in vivo, 1 h
Outline: (§2)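 Female CD-1 mice (~8-12 weeks, 20-28 g), habituated ≥48 h and fasted 24 h with water available. The [18F] tracer (>150 GBq/μmol at end of synthesis) was given in 200 μL saline into the tail vein of conscious animals. At each time point, n=4-5, mice were anaesthetised, blood and urine sampled, then killed by cervical dislocation. Organs were weighed and γ-counted, and values calculated as % ID/g wet tissue.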

Blood = experiment: Biodistribution in CD1 mouse blood assessed per gram of wet tissue at 400 to 600 kBq, iv after 60 mins post-injection by gamma counting; assay type: ADME, organism-based; settings: in vivo, 1 h
Outline: (§3)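 Female CD-1 mice (~8-12 weeks, 20-28 g) were fasted 24 h with free water. Conscious mice got 400-600 kBq [¹⁸F] tracer in saline by tail vein. At 5, 30, 60 or 120 min (n=4-5 per time) they were anesthetized, blood and urine sampled, then killed by cervical dislocation. Organs were weighed and γ-counted, giving % ID/g wet tissue.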

Kidney = experiment: Biodistribution in CD1 mouse kidney assessed per gram of wet tissue at 400 to 600 kBq, iv after 5 mins post-injection by gamma counting; assay type: ADME, organism-based; settings: in vivo; outline: as §3
Spleen [3] = experiment: Biodistribution in CD1 mouse spleen assessed per gram of wet tissue at 400 to 600 kBq, iv after 120 mins post-injection by gamma counting; assay type: ADME, organism-based; settings: in vivo, 2 h; outline: as §2
Stomach [4] = experiment: Biodistribution in CD1 mouse stomach assessed per gram of wet tissue at 400 to 600 kBq, iv after 60 mins post-injection by gamma counting; assay type: ADME, organism-based; settings: in vivo, 1 h; outline: as §2
Cerebellum [5] = experiment: Biodistribution in CD1 mouse cerebellum assessed per gram of wet tissue at 400 to 600 kBq, iv after 30 mins post-injection by gamma counting; assay type: ADME, organism-based; settings: in vivo, 0.5 h; outline: as §3
Lung = experiment: Biodistribution in CD1 mouse lung assessed per gram of wet tissue at 400 to 600 kBq, iv after 5 mins post-injection by gamma counting; assay type: ADME, organism-based; settings: in vivo; outline: as §2
Femur [6] = experiment: Biodistribution in CD1 mouse femur assessed per gram of wet tissue at 400 to 600 kBq, iv after 5 mins post-injection by gamma counting; assay type: ADME, organism-based; settings: in vivo; outline: as §3
[7] = Biodistribution in CD1 mouse gonad assessed per gram of wet tissue at 400 to 600 kBq, iv after 30 mins post-injection by gamma counting; assay type: ADME, organism-based; settings: in vivo, 0.5 h; outline: as §3
[8] = Ratio of drug level in cerebellum to plasma in CD1 mouse at 400 to 600 kBq, iv after 5 mins post-injection; assay type: ADME, organism-based
Outline: (§4)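 Female CD-1 mice (~8-12 weeks, 20-28 g), fasted 24 h with free water; 400-600 kBq tracer in 200 μL saline by tail vein into conscious animals. Killed at set times pi (n=4-5 per time); blood and organs weighed, γ-counted, expressed as % ID/g wet tissue; ratio from cerebellum and plasma uptake.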

Spleen [9] = experiment: Biodistribution in CD1 mouse spleen assessed per gram of wet tissue at 400 to 600 kBq, iv after 60 mins post-injection by gamma counting in presence of 1 mg/kg, ip sigma 1/sigma 2 receptor antagonist haloperidol treated before compound addition; assay type: organism-based; parameters: route intravenous; settings: in vivo, 1 h
Outline: (§5)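 They were killed at 60 min pi, and organs were weighed and γ-counted as % ID/g wet tissue. Comparison with controls used Student's t test (independent, two-tailed).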

Femur [10] = experiment: Biodistribution in CD1 mouse femur assessed per gram of wet tissue per gram of wet tissue at 400 to 600 kBq, iv after 60 mins post-injection by gamma counting in presence of 1 mg/kg, ip sigma 1/sigma 2 receptor antagonist haloperidol treated before compound addition; assay type: organism-based; parameters: dose 1 mg/kg, route intravenous; settings: in vivo, 1 h
Outline: (§6)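 Blocking arm in fasted female CD-1 mice (n=5). […] Animals were killed at 60 min post-injection, and organs were weighed and γ-counted as % ID/g wet tissue. Percent change was taken against the 60 min control group, with two-tailed unpaired Student's t test.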

Muscle tissue [11] = experiment: Biodistribution in CD1 mouse muscle assessed per gram of wet tissue at 400 to 600 kBq, iv after 60 mins post-injection by gamma counting; assay type: ADME, organism-based; settings: in vivo, 1 h; outline: as §2
Spleen [12] = experiment: Biodistribution in CD1 mouse spleen assessed per gram of wet tissue at 400 to 600 kBq, iv after 5 mins post-injection by gamma counting; assay type: ADME, organism-based; settings: in vivo; outline: as §2
Mus musculus [13] = experiment: Plasma concentration in CD1 mouse assessed per gram of wet tissue at 400 to 600 kBq, iv after 5 mins post-injection by gamma counting; assay type: ADME, organism-based; settings: in vivo; outline: as §1
Pancreas = experiment: Biodistribution in CD1 mouse pancreas assessed per gram of wet tissue at 400 to 600 kBq, iv after 60 mins post-injection by gamma counting in presence of 1 mg/kg, ip sigma 1/sigma 2 receptor antagonist haloperidol treated before compound addition; assay type: organism-based; parameters: route intravenous; settings: in vivo, 1 h; outline: as §5
[14] = Biodistribution in CD1 mouse thymus assessed per gram of wet tissue at 400 to 600 kBq, iv after 5 mins post-injection by gamma counting; assay type: ADME, organism-based; settings: in vivo; outline: as §2
Brain = experiment: Biodistribution in CD1 mouse brain assessed per gram of wet tissue at 400 to 600 kBq, iv after 60 mins post-injection by gamma counting in presence of 1 mg/kg, ip sigma 1/sigma 2 receptor antagonist haloperidol treated before compound addition; assay type: organism-based; parameters: dose 1 mg/kg, route intravenous; settings: in vivo, 1 h; outline: as §6
[15] = Ratio of drug level in cerebellum to plasma in CD1 mouse at 400 to 600 kBq, iv after 60 mins post-injection; assay type: ADME, organism-based; outline: as §4
Cerebellum [16] = experiment: Biodistribution in CD1 mouse cerebellum assessed per gram of wet tissue at 400 to 600 kBq, iv after 120 mins post-injection by gamma counting; assay type: ADME, organism-based; settings: in vivo, 2 h; outline: as §3
Liver = experiment: Biodistribution in CD1 mouse liver assessed per gram of wet tissue at 400 to 600 kBq, iv after 30 mins post-injection by gamma counting; assay type: ADME, organism-based; settings: in vivo, 0.5 h; outline: as §2
Muscle tissue [17] = experiment: Biodistribution in CD1 mouse muscle assessed per gram of wet tissue at 400 to 600 kBq, iv after 30 mins post-injection by gamma counting; assay type: ADME, organism-based; settings: in vivo, 0.5 h; outline: as §2
Stomach [18] = experiment: Biodistribution in CD1 mouse stomach assessed per gram of wet tissue at 400 to 600 kBq, iv after 60 mins post-injection by gamma counting in presence of 1 mg/kg, ip sigma 1/sigma 2 receptor antagonist haloperidol treated before compound addition; assay type: organism-based; parameters: route intravenous; settings: in vivo, 1 h; outline: as §5
[19] = Metabolic stability in CD1 mouse plasma at 200 to 300 MBq, iv after 60 mins post-injection by supelcosil C18 HPLC and TLC-radiochromatography; assay type: ADME, organism-based; settings: read-out: Stability
Outline: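 Mice received 200-300 MBq [18F] tracer in 200 μL 0.9% saline via the tail vein, and samples were taken at 45 and 60 min (n=2 per time). Plasma was obtained by centrifugation (2000g, 4 °C, 10 min); brain and liver were homogenised in ice-cold 50 mM TRIS-HCl pH 7.4. Samples were precipitated with ice-cold MeCN and centrifuged (4000g, 4 °C, 15 min), and supernatants were analysed by gradient radio-HPLC and radio-TLC, with HPLC fractions γ-counted.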

With `[18F]CCCC1OC2(CCN(Cc3ccccc3)CC2)c2ccccc21` (stereo not given) the Drug uptake (Mus musculus [1]) was 0.52 %ID, the Drug uptake [2] was 2.87 %ID and the Drug uptake (Blood) was 0.37 %ID. It also gave a Drug uptake (Kidney) of 12.1 %ID, a Drug uptake (Spleen [3]) of 4.65 %ID and a Drug uptake (Stomach [4]) of 3.17 %ID. It also gave a Drug uptake (Cerebellum [5]) of 3.71 %ID, a Drug uptake (Lung) of 16.2 %ID and a Drug uptake (Femur [6]) of 2.17 %ID. The Drug uptake [7] was 4.11 %ID, the Kp at 5 min [8] was 2.49 and the Drug uptake (Spleen [9]) was 1.89 %ID. It also gave a Drug uptake (Femur [10]) of 4.27 %ID, a Drug uptake (Muscle tissue [11]) of 0.97 %ID and a Drug uptake (Spleen [12]) of 4.51 %ID. The Drug uptake (Mus musculus [13]) was 1.85 %ID, the Drug uptake (Pancreas) was 3.05 %ID and the Drug uptake [14] was 3.98 %ID. The Drug uptake (Brain) was 0.54 %ID, the Kp at 1 h [15] was 5.75 and the Drug uptake (Cerebellum [16]) was 2.41 %ID. The Drug uptake (Liver) was 4.28 %ID, the Drug uptake (Muscle tissue [17]) was 1.8 %ID and the Drug uptake (Stomach [18]) was 5.88 %ID. The remaining at 1 h [19] was greater than 85%.

Source: ChEMBL document CHEMBL1154191, “Evaluation of spirocyclic 3-(3-fluoropropyl)-2-benzofurans as sigma1 receptor ligands for neuroimaging with positron emission tomography” (J Med Chem, 2009)
